Source: PubChem BioAssay
LYP inh 2: PTPN22 phosphatase inhibitors, primary screen, biochemical, DiFMUP fluorescence, 2 µM; Tyrosine-protein phosphatase non-receptor type 22 (Homo sapiens), Q9Y2R2; recombinant LYP catalytic domain; inhibition, % at 2 µM; 96,000 compounds, 0.21% hits; AID 640, 2007;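 active = inhibition at 2 µM at or above a set limit, the screen mean plus 3 SD, cut at about 24% in these data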;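 also: 0% = DMSO with enzyme and 100% = enzyme fully blocked by orthovanadate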
Target sequence (Q9Y2R2 whole entry, looked up, the tested form may be a part): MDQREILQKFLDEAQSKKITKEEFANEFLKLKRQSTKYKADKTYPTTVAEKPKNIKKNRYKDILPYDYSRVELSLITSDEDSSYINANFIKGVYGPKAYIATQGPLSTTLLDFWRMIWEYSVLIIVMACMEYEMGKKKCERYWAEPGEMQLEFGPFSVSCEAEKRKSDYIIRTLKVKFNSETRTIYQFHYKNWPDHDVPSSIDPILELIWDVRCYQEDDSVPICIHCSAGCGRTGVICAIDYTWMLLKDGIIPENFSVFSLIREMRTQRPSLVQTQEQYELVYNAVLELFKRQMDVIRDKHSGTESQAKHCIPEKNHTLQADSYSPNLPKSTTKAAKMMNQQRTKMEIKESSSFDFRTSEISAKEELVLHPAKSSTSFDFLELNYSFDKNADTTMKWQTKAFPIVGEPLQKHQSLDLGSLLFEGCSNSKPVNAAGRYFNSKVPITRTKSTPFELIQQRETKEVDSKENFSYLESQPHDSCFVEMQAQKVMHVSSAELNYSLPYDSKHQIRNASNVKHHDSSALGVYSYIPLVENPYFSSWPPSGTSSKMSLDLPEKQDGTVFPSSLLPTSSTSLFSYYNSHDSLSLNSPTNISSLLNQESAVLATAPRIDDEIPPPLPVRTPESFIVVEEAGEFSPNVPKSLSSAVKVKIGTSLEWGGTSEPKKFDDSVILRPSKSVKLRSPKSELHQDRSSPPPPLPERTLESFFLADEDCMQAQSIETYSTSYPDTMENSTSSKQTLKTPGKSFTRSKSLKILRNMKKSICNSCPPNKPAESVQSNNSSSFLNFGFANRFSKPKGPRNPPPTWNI
PLK1 inh: human PLK1 kinase inhibitors, primary screen, biochemical, TR-FRET. Serine/threonine-protein kinase PLK1 (Homo sapiens), P53350. recombinant PLK1 kinase, TR-FRET peptide phosphorylation. inhibition, % at 10 µM. 97,000 compounds, 0.53% hits. AID 619, 2007;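 active = inhibition of 50% or more in the single-concentration screen; inactive = inhibition below 50%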;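 also: 0% = DMSO max control and 100% = H-89 dihydrochloride min control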
hDAT+cocaine: changed hDAT dopamine uptake under cocaine IC80, either direction, primary screen, cocaine antagonist project, cell-based, LLC-PK1 hDAT, [14C]-dopamine uptake, MLSMR | LLC-PK1 hDAT cells, [14C]-dopamine uptake with cocaine IC80; actives deviate in either direction | B-score at 10 µM | 110,000 compounds, 1.3% hits | AID 449768, 2010;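 active = Z score or B-score, a plate-position-corrected score, falls beyond the plate's 99.7% confidence bounds, in either direction; inactive = both scores lie inside the 99.7% bounds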;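 also: scored against the spread of the other compound wells on the same plate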
Plk1 PBD FP: Plk1 polo box domain binding inhibitors, primary screen, biochemical, fluorescence polarization. Serine/threonine-protein kinase PLK1 (Homo sapiens), P53350. Plk1 PBD phosphopeptide binding. inhibition, %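 (tested at about 20 µM)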. 97,000 compounds, 0.13% hits. AID 693, 2007; in the data active = inhibition above about 34%, passing the limit was not always enough
PTPN22 act: LYP phosphatase activators, primary screen, biochemical, DiFMUP fluorescence, 2 µM; Tyrosine-protein phosphatase non-receptor type 22 (Homo sapiens), Q9Y2R2; recombinant LYP; 0 = plate median, 100 = signal doubled; activation, % at 2 µM; 96,000 compounds, 0.11% hits; AID 697, 2007;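 active = activation at 2 µM above a set limit, the mean plus 5 SD, cut at about 37% in these data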
Rev-RRE block: HIV-1 Rev-RRE binding inhibitors, primary screen, biochemical, FRET, protein-RNA interaction. P05866. Rev peptide-RRE RNA binding. inhibition, % at 8 µM. 97,000 compounds, 0.79% hits. AID 704, 2007;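 active = inhibition above the screen-wide mean plus 3 SD, cut at about 35% in these data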;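 also: 0% = median DMSO wells and 100% = median Neomycin B control wells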
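Test system: labelled RRE RNA duplex and labelled Rev peptide. Times: 5 min compound–RNA preincubation, then 15 min with peptide, 25 °C. Doses: single-dose 8 µM. Measured by: FRET, excitation 480 nm, emission 540 nm donor and 671 nm acceptor. Measure: % inhibition of FRET ratio versus controls.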
* marks the source's active call; other numbers are inactive results; / = no result given; ! = not active in a repeat; [ ] = dose if it differs, or a comment. Hits are enriched below; roughly 2.7% of the tested compounds scored in any of these assays.

SMILES | LYP inh 2 | PLK1 inh | hDAT+cocaine | Plk1 PBD FP | PTPN22 act | Rev-RRE block
Cc1ccc(CSC2=Nc3ccccc3C3=NC(CC(=O)NCc4ccco4)C(=O)N23)cc1 (stereo not given) | 24* | 4 | 0.15 | -8 | -20 | 7
COc1cc(C)ccc1NC(=O)c1ccc(S(=O)(=O)N2CCOCC2)cc1 | 3 | -6 | -0.25 | 27 | -4 | 6
Cc1noc(C)c1Cn1nc(C(=O)O)c2ccccc2c1=O | 12 | 51* | 0.59 | -16 | -12 | -1
C#CCCOC(=O)N1C2=NC(C(=O)OC)=C(C(=O)OC)[C@@H]3Nc4ccccc4[C@]23C[C@H]1C(=O)OC | / | / | 0.21 | / | / | /
CCOC(=O)C(C)c1ccc2cc(OC)ccc2c1 (stereo not given) | 8 | -5 | -4.2* | 2 | -5 | 5
CCOc1ccc(S(=O)(=O)N2CCc3ccccc3C2)cc1 | -7 | -4 | 0.15 | -20 | 4 | 11
COc1ccc2oc(=O)c(-c3nnc(NCc4ccco4)s3)cc2c1 | 22 | -1 | 0.4 | -24 | -21 | 43*
O=C(CSc1ncn[nH]1)Nc1ccccc1-c1ccccc1 | -7 | -8 | -0.03 | 20 | 11 | 4
COc1ccc(-c2cc(C#N)nc(N3CCNCC3)n2)cc1 | -14 | 55* | 0.79 | 2 | 14 | -5
Cn1c(=O)c2c(nc(SCC(=O)c3cccs3)n2Cc2ccc(F)cc2)n(C)c1=O | -8 | -6 | -0.67 | -7 | 6 | 9
COc1ccc2nc(N3CCC(O)CC3)c(C#N)cc2c1 | -3 | 5 | -0.17 | 4 | 3 | 37*
Cc1nn(-c2ccccc2)c(Cl)c1C1C(C#N)=C(N)OC2=C1C(=O)CCC2 (stereo not given) | / | / | 1.9 | / | / | /
CC1(C)CC(=O)C2=C(C1)OC(N)=C(C#N)C21CCC2(CC1)OCCO2 | -7 | -16 | 23* | 1 | 6 | 6
Cc1cc2ccccc2n1CCNC(=O)c1ccc(S(=O)(=O)N2CCCCC2)cc1 | -6 | -5 | 2.5* | -34 | 3 | 13
Cc1ccc(-c2nnc(N3CCN(C(=O)CSc4ncn[nH]4)CC3)c3ccccc23)cc1 | -5 | 12 | 2.7* | -5 | 4 | 8
Cc1ccc(CNC(=O)CCSCCC(=O)NCc2ccc(C)cc2)cc1 | 6 | -7 | -0.44 | 4 | -5 | 4
COc1cc(N2CCCC2)c(OC)cc1/C=C(/C#N)c1ccc(Br)cc1 | -4 | -24 | -0.82 | -137 | 4 | 114*[fluorescence artefact?]
COc1ccc(CC(=O)NC2CC(C)(C)NC(C)(C)C2)cc1 | 1 | -4 | -0.93 | -10 | -1 | 5
O=C1CC(=C2c3ccccc3-c3ccccc32)C(=O)N1CCCCN1CCN(c2ccccc2)CC1 | 45* | -6 | 0.44 | -10 | -45 | 1
O=C(c1ccc(S(=O)(=O)N2CCCCC2)cc1)c1nnc(-c2ccc(Cl)cc2)o1 | 8 | -14 | -0.71 | 2 | -8 | 9
CNc1oc(-c2ccccc2)nc1C#N | / | / | -7.8* | / | / | /
O=C(CSc1nnc2n(C3CCCC3)c(=O)c3ccccc3n12)N1CCCCCC1 | -3 | -6 | 2.2 | 2 | 2 | 10
COc1ccc2[nH]c3c(NCCCN4CCCC4=O)ncnc3c2c1 | -7 | -7 | 2.9* | 26 | 10 | 4
Cc1ccccc1NC(=O)CN(C)S(=O)(=O)c1cccc2cccnc12 | -5 | -5 | 0.15 | -28 | 4 | 6
CC1=C(C(=O)OCc2ccccc2)C(c2ccccc2OS(=O)(=O)c2ccc([N+](=O)[O-])cc2)NC(=O)N1CCCC(=O)O (stereo not given) | / | / | 2.8* | / | / | /
CC(=O)Nc1cccc(-c2nnc(-c3ccccc3)o2)c1 | 9 | -10 | -8.4* | 2 | -14 | 3
N[C@@H](CO)c1nnc([C@H](Cc2ccc(O)cc2)NC(=O)C2CCNCC2)o1 | / | / | 0.02 | / | / | /
